TRPC4 agonist = TRPC4 (mouse) channel activation; HEK293 TRPC4beta/mu-opioid, Fluo4 calcium fluorescence; active compounds read high; Q9QUQ5; 310,000 tested, 0.49% active; B-score at 10 µM; AID 2237;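 active = B-score above 5 SD of library B-scores, and initial fluorescence ratio not above library mean plus 5 SD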;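 note: positive B-score marks a calcium rise read as TRPC4 activation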
Target sequence (Q9QUQ5 whole entry, looked up): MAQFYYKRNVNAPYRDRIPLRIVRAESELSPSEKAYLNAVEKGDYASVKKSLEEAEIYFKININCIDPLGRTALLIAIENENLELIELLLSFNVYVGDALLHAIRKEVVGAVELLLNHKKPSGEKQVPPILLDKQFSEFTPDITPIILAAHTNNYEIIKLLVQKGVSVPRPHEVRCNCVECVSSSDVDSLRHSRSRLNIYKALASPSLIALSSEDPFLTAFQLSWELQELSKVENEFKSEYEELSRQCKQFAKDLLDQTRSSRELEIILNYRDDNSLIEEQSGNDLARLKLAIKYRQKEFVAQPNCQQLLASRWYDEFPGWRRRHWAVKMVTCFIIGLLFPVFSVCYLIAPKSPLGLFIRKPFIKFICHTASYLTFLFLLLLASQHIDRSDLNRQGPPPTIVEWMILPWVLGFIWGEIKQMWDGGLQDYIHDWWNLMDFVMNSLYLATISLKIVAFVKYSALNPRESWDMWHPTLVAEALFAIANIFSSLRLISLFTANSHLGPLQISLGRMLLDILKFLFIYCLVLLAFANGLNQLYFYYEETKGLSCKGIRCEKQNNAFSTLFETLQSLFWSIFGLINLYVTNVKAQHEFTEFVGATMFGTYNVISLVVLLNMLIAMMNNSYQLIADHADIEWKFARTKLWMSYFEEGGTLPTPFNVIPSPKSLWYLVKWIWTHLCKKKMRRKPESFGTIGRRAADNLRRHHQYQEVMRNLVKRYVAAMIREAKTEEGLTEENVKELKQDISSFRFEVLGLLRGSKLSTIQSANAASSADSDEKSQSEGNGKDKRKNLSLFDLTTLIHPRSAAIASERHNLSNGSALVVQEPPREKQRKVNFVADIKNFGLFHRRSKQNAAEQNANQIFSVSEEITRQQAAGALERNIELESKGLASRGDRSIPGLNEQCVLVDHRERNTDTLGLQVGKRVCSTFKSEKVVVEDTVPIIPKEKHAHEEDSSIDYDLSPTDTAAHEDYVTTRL
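Technique: kinetic Fluo4 calcium fluorescence; Test system: TRPC4beta and mu-opioid receptor HEK293 stable cells; Measure: B-scored integrated calcium fluorescence ratio; Benchmarks: low control buffer alone, high control maximal DAMGO; Schedule: 45 min room-temperature Fluo4 loading, 110 s read.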
TRPC4 inh = blocks the mouse TRPC4 cation channel; B-score at 10 µM; 300,000 tested, 0.39% active; Q9QUQ5; HEK293 TRPC4beta/mu-opioid, DAMGO-evoked Fluo4 calcium flux; active compounds read low;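 active = B-score over 3 SD under the library average, no early fluorescence shift, positive overall ratio signal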
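Material: HEK293 cells with stable TRPC4beta plus mu-opioid receptor expression / Probe or stimulus: DAMGO in two steps, submaximal then maximal / Compound: single concentration per test compound / Technique: kinetic Fluo4 fluorescence imaging of calcium influx / Read-out: per-well B score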
TRPC4 PAM = allosterically enhances the mouse TRPC4 cation channel. Q9QUQ5. HEK293 TRPC4beta/mu-opioid, DAMGO EC20, Fluo-4 Ca2+ flux; active compounds read high. B-score at 10 µM. 310,000 tested, 0.42% active. AID 2227;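 active = B-score of calcium response area above 5 SD of library B-scores, with initial fluorescence ratio within 5 SD of library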;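 note: B-score of integrated fluorescence ratio over time as area under calcium response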
TRPC6 inh = blocks the mouse TRPC6 cation channel; HEK293-TRPC6, membrane potential dye, ACh-evoked depolarization; active compounds read low; B-score at 10 µM; 310,000 tested, 1.1% active; AID 2553;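 active = B-score under library mean minus 3 SD, initial fluorescence not abnormally high, positive integrated signal ratio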;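 note: B-score derived from integrated fluorescence ratio over the kinetic read; more negative B-score means stronger inhibition of depolarization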
TRPC6 activator = activators of mouse TRPC6 channel. HEK293-TRPC6 membrane potential dye fluorescence; active compounds read high. B-score at 10 µM. 310,000 tested, 0.13% active;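 active = B-score of the integrated fluorescence ratio above library mean plus 3 SD, and starting fluorescence ratio within library mean plus 5 SD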;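 note: higher score means more depolarization so channel activation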
TRPC4 sel inh 2 = second check of whether TRPC6 inhibitors also affect mouse TRPC4. 920 tested, 42% active. HEK293 TRPC4/MOR, membrane potential dye fluorescence; channel activated by saturating DAMGO dose. AID 2776. shares compounds with TRPC6 inh. inhibition, % at 10 µM;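 active = compounds whose fluorescence signal differed from control wells by over 3 SD, either direction, in both duplicate plates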
TRPC4 spec = mouse TRPC4 off-target activity of TRPC6 inhibitors. 920 tested, 61% active. shares compounds with TRPC6 inh. activity change, negative = inhibition, % at 10 µM. HEK293 TRPC4/mu-opioid, membrane potential fluorescence;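 active = rise or fall in signal beyond 3 SD of buffer-only wells in both replicate plates, either sign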;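 note: integrated kinetic ratio of fluorescence range over baseline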
HEK293 MPD ctr 2-1 = parental HEK293 nonspecific activity of TRPC6 inhibitors, second screen; shares compounds with TRPC6 inh; parental HEK293 membrane potential dye fluorescence; maximal acetylcholine challenge after compound addition; signal change vs control, % at 10 µM; 920 tested, 31% active; AID 2779;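 active = membrane potential signal moving either way by over 3 SD of the maximum-effect control, in both duplicate plates, meaning non-specific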
HEK293 MPD ctr-1 = parental HEK293 nonspecific activity of TRPC6 inhibitors. shares compounds with TRPC6 inh. parental HEK293 membrane potential dye fluorescence. membrane potential signal change, % at 10 µM. 920 tested, 60% active. AID 2780;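 active = membrane potential signal shifting up or down by more than 3 SD of buffer-only wells, on both duplicate plates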
HEK293 MPD ctr-2 = checks TRPC6 modulator effects in parental HEK293 cells | shares compounds with TRPC6 inh | membrane potential dye fluorescence | membrane potential signal change, % at 10 µM | 2,400 tested, 51% active | AID 488924;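 active = membrane potential signal moves up or down beyond 5 SD from buffer-only wells, on both duplicate plates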
HEK293 MPD ctr 2-2 = parental HEK293 nonspecific activity of TRPC6 modulators, second screen; shares compounds with TRPC6 inh; membrane potential dye fluorescence; after compound, maximal acetylcholine stimulation; inhibition, % at 10 µM; 2,400 tested, 14% active; AID 488926;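 active = membrane potential signal drops by more than 5 SD from the mean control signal, in both duplicate plates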;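 note: plate controls were acetylcholine ECmax control wells for no effect and buffer only wells for full effect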
TRPC4 ctr mod = selectivity of TRPC6 modulators against mouse TRPC4. HEK293 TRPC4/mu-opioid, membrane potential fluorescence. 2,400 tested, 69% active. shares compounds with TRPC6 inh. percent change from control (negative = decrease, positive = increase), % at 10 µM;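 active = membrane potential signal moved up or down beyond 5 SD of buffer control wells, in both duplicate plates, actives on both sides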;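 note: plate controls were assay buffer wells for no effect and DAMGO maximal-effect wells for full effect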
TRPC4 ctr inh 2 = second check of whether TRPC6 modulators also affect mouse TRPC4; AID 488928; 2,400 tested, 55% active; shares compounds with TRPC6 inh; HEK293 TRPC4/mu-opioid, membrane potential dye fluorescence; stimulated with maximal-effect DAMGO; inhibition, % at 10 µM;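 active = drop in membrane potential signal beyond 5 SD of the control wells in both duplicate plates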;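 note: TRPC4 counter screen for TRPC6 hits run under conditions tuned for TRPC6 not TRPC4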
TRPC6 block conf = confirmation of mouse TRPC6 inhibitors; shares compounds with TRPC6 inh; HEK293-TRPC6, membrane potential dye, ACh-evoked depolarization; inhibition, % at 10 µM; 3,300 tested, 43% active; AID 488960;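 active = fluorescence ratio falls more than 5 SD below the full-stimulation control mean, in both duplicate runs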;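 note: integrated fluorescence ratio of peak minus minimum over baseline after agonist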
TRPC6 act confirm = confirmation of mouse TRPC6 activators | shares compounds with TRPC6 inh | HEK293-TRPC6 membrane potential dye fluorescence, FDSS | activation, % at 10 µM | 2,800 tested, 11% active | AID 488961;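 active = ratio signal rise beyond 5 SD above unstimulated control wells' mean, seen in both duplicate runs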;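 note: plate controls were buffer EC0 wells for no effect and acetylcholine ECmax response for full effect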
Starred values were filed as active, the others as inactive. Rows were chosen to be rich in hits. Some 2.3% of all compounds tested hit in one or more screens of this group.

Screening CCOc1ccc2[nH]c3c(N4CCc5ccccc5C4)ncnc3c2c1 returned TRPC4 agonist inactive, TRPC4 inh inactive, TRPC4 PAM inactive, TRPC6 inh -6.5*, TRPC6 activator inactive, HEK293 MPD ctr-2 inactive, HEK293 MPD ctr 2-2 inactive, TRPC4 ctr mod inactive, TRPC4 ctr inh 2 52%*, TRPC6 block conf inactive and TRPC6 act confirm inactive.
For N=c1n(Cc2ccccc2)c2ccccc2n1CC(O)COc1ccccc1 (stereo not drawn) the results were TRPC4 agonist 56*, TRPC4 inh inactive, TRPC4 PAM inactive, TRPC6 inh -9.9*, TRPC6 activator inactive, TRPC4 sel inh 2 -6.5%*, TRPC4 spec 56%*, HEK293 MPD ctr 2-1 inactive, HEK293 MPD ctr-1 14%* and TRPC6 block conf 63%*.
`CC(NC(=O)C(c1ccccc1)c1ccccc1)C(=O)N1CCCCC1` (stereo not drawn) gave TRPC4 agonist inactive, TRPC4 inh inactive, TRPC4 PAM inactive, TRPC6 inh inactive and TRPC6 activator inactive.
Screening COc1ccc(C(=O)NCC(c2ccc3c(c2)OCO3)N2CCN(c3ccc(OC)cc3)CC2)cc1 (stereo not drawn) returned TRPC4 agonist inactive, TRPC4 inh inactive, TRPC4 PAM inactive, TRPC6 inh inactive and TRPC6 activator inactive.
For CCCN1CCCc2cc(CN(CCCN3CCOCC3)C(=O)Nc3ccc(OCC)cc3)ccc21 the results were TRPC4 agonist inactive, TRPC4 inh inactive, TRPC4 PAM inactive, TRPC6 inh -5.3*, TRPC6 activator inactive, HEK293 MPD ctr-2 inactive, HEK293 MPD ctr 2-2 inactive, TRPC4 ctr mod inactive, TRPC4 ctr inh 2 38%*, TRPC6 block conf inactive and TRPC6 act confirm inactive.
Screening Cc1nc2c(-c3ccccc3)c(C)nn2c(SCC(N)=O)c1Cc1ccccc1 returned TRPC4 agonist inactive, TRPC4 inh inactive, TRPC4 PAM inactive, TRPC6 inh inactive and TRPC6 activator inactive.
CCCCN(CCCC)c1cn[nH]c(=O)c1Cl was read as TRPC4 agonist inactive, TRPC4 inh inactive, TRPC4 PAM inactive, TRPC6 inh -6.9*, TRPC6 activator inactive, TRPC4 sel inh 2 inactive, TRPC4 spec 21%*, HEK293 MPD ctr 2-1 inactive, HEK293 MPD ctr-1 11%* and TRPC6 block conf inactive.
`CCc1cccc(C)c1NC(=O)CSc1nnc(C)o1` gave TRPC4 agonist inactive, TRPC4 inh inactive, TRPC4 PAM inactive, TRPC6 inh inactive and TRPC6 activator inactive.
`OCCCNc1ncnc2sc3c(c12)CCN(Cc1ccccc1)C3` gave TRPC4 agonist inactive, TRPC4 inh inactive, TRPC4 PAM inactive, TRPC6 inh -6*, TRPC6 activator inactive, HEK293 MPD ctr-2 -137%*, HEK293 MPD ctr 2-2 inactive, TRPC4 ctr mod -38%*, TRPC4 ctr inh 2 inactive, TRPC6 block conf inactive and TRPC6 act confirm inactive.
`O=C1c2cccc3cccc(c23)N1Cc1cccc(F)c1` gave TRPC4 agonist inactive, TRPC4 inh inactive, TRPC4 PAM inactive, TRPC6 inh inactive and TRPC6 activator inactive.
`CC(=O)NC(Cc1cccc(F)c1)C(=O)NC1CCN(C(=O)Nc2ccc(C)cc2)CC1` (stereo not drawn) gave TRPC4 agonist inactive, TRPC4 inh inactive, TRPC4 PAM inactive, TRPC6 inh inactive and TRPC6 activator inactive.
Screening CCCSc1nc(N)c2c3c(sc2n1)CN(C)CC3 returned TRPC4 agonist inactive, TRPC4 inh inactive, TRPC4 PAM inactive, TRPC6 inh -7.1*, TRPC6 activator inactive, HEK293 MPD ctr-2 -112%*, HEK293 MPD ctr 2-2 inactive, TRPC4 ctr mod -26%*, TRPC4 ctr inh 2 inactive, TRPC6 block conf inactive and TRPC6 act confirm inactive.
For COc1ccc(C2C3=C(CC(C)(C)CC3=O)Oc3ncn(Cc4ccccc4)c(=N)c32)cc1 (stereo not drawn) the results were TRPC4 agonist inactive, TRPC4 inh inactive, TRPC4 PAM inactive, TRPC6 inh -5.4*, TRPC6 activator inactive, HEK293 MPD ctr-2 146%*, HEK293 MPD ctr 2-2 inactive, TRPC4 ctr mod 22%*, TRPC4 ctr inh 2 69%* and TRPC6 block conf 54%*.
`CCOc1ccc(NC(=O)CN(C)C(=O)c2cccnc2Sc2ccc(Cl)cc2)cc1OCC` gave TRPC4 agonist inactive, TRPC4 inh inactive, TRPC4 PAM inactive, TRPC6 inh inactive and TRPC6 activator inactive.
COc1ccc(CCn2c(=N)c(C(=O)NCc3ccco3)cc3c(=O)n4ccccc4nc32)cc1 was read as TRPC4 agonist inactive, TRPC4 inh inactive, TRPC4 PAM inactive, TRPC6 inh -5.9*, TRPC6 activator inactive, HEK293 MPD ctr-2 -164%*, HEK293 MPD ctr 2-2 inactive, TRPC4 ctr mod -36%*, TRPC4 ctr inh 2 inactive, TRPC6 block conf inactive and TRPC6 act confirm inactive.
Screening CCC(C)(C)NC(=O)C(c1ccccc1)N(Cc1cccs1)C(=O)Cn1nnc2ccccc21 (stereo not drawn) returned TRPC4 agonist inactive, TRPC4 inh inactive, TRPC4 PAM inactive, TRPC6 inh inactive, TRPC6 activator 15*, HEK293 MPD ctr-2 119%*, HEK293 MPD ctr 2-2 inactive, TRPC4 ctr mod 34%*, TRPC4 ctr inh 2 inactive, TRPC6 block conf inactive and TRPC6 act confirm 44%*.
